H9c2 TAG inh – inhibitors of triacylglycerol accumulation, primary screen, cell-based, uHTS, fluorescence, H9c2. H9c2 cells, Nile Red lipid (TAG) fluorescence; cells loaded with 200 µM oleic acid. inhibition, % at 12.5 µM. 230,000 compounds, 0.66% hits;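 active means pattern-corrected inhibition of lipid staining of at least 50% with the nuclear-stain viability signal not falling by more than 50%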;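 further: 0% = DMSO wells and 100% = triacsin C control wells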
Arr AP2 block – inhibitors of beta-arrestin/AP2 binding, primary screen, biochemical, GPCR trafficking, flow cytometry | beta-arrestin 1 C-terminal peptide binding to AP2 beta2-adaptin appendage (human) | FITC-arrestin peptide / GST-AP2 beads; AP2 beta2 appendage carries R879A mutation | inhibition, % at 10 µM | 340,000 compounds, 0.31% hits | AID 504490, 2011;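 active means inhibition above a set limit, near 3 SD of compounds lacking own fluorescence, cut at about 54% in these data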;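 further: plate controls were DMSO wells for no effect and 5 µM unlabelled arrestin peptide for full effect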
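Assay system: GST-AP2 R879A bound to glutathione beads, E. coli-expressed; Medium: PBS with 0.05% Tween 20 and 0.1% BSA; Also added: fluorescein-tagged arrestin peptide at 50 nM final; Timing: 12 min plus 1 h, RT; Measured by: flow cytometry, FL1 (488/535 nm); Evaluation: percent drop in bead-associated FITC signal.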
NTR1 ag – agonists of human NTR1, primary screen, imaging, U2OS cells, beta-arrestin-GFP, high content | 330,000 compounds, 0.17% hits | NTR1-U2OS beta-arrestin-GFP spot imaging, agonist mode | Neurotensin receptor type 1 (Homo sapiens), P30989 | AID 493036, 2011 | activation, % at 20 µM;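 active means activation at or above 40% of the spot to cytoplasm intensity ratio, with at least 20 cells analyzed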;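 further: 0% = DMSO without peptide and 100% = 100 nM NTR1 peptide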
Beta2AR agonist – beta2AR agonists driving receptor internalization, primary screen, cell-based, FAP fluorogen, flow cytometry. Beta-2 adrenergic receptor (Homo sapiens), P07550. Am2.2-beta2AR cells. response, % (no concentration beside the values). 340,000 compounds, 0.43% hits. AID 504454, 2011;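 active means response above a set limit, near 3 SD of response in nonfluorescent compounds, cut at about 42% in these data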
GRK2 inh – compounds blocking aptamer binding on GRK2 – biochemical, human GRK2, bead flow cytometry, HTS, primary screen; inhibition of aptamer binding, % at 10 µM; Beta-adrenergic receptor kinase 1 (Homo sapiens), P25098; FAM-aptamer displacement from GRK2; 330,000 compounds, 0.59% hits;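 active means inhibition of aptamer binding above 40%, roughly 3 SD of noise, on plates passing a quality check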;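 further: median bead fluorescence of bound FAM aptamer so fluorescent compounds give negative values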
Target sequence (P25098 whole entry, looked up): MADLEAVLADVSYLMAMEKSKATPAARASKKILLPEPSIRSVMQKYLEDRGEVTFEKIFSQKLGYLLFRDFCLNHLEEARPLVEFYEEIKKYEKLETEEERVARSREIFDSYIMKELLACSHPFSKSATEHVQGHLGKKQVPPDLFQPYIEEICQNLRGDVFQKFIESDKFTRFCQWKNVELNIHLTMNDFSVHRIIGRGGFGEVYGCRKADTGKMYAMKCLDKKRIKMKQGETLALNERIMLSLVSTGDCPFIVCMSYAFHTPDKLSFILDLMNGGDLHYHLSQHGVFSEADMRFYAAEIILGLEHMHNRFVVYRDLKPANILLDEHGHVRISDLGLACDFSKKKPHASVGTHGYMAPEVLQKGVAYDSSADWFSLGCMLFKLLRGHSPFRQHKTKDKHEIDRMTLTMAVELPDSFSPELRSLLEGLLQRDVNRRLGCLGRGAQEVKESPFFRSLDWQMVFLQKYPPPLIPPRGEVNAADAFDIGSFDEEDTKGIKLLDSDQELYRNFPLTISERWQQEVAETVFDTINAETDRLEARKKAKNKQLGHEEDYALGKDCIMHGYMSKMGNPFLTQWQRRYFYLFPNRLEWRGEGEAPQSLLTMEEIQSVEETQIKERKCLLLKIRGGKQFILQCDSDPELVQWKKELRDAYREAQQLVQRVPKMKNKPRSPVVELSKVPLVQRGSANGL
TAG conf – triacylglycerol accumulation inhibitors, retest, confirmation, cell-based, single concentration, Nile Red fluorescence, H9c2 | shares compounds with H9c2 TAG inh | H9c2 lipid accumulation; cells loaded with 200 µM oleic acid | inhibition, % at 12.5 µM | 990 compounds, 71% hits;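 active means mean inhibition across replicates of 40% or more; inactive means mean inhibition below 40%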;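 further: plate controls were DMSO only wells for no effect and Triacsin C treated wells for full effect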
* marks the source's active call; other numbers are inactive results; / = no result shown. Hits are enriched below; roughly 2% of the tested compounds scored in any of these assays.

SMILES	H9c2 TAG inh	Arr AP2 block	NTR1 ag	Beta2AR agonist	GRK2 inh	TAG conf
CCCCn1c(N)c(C(=O)NCc2cccs2)c2nc3ccccc3nc21	67*	25	8	1	1	1
O=P(O)(O)CN1CCNCCN(CP(=O)(O)O)CCNCC1	57*	-8	/	-3	/	63*
COC(=O)C1=C(c2ccccc2OCc2ccccc2)C[C@@H]2CC[C@H]1N2C(=O)NCc1ccc(OC)c(OC)c1	56*	-4	4	2	1	28
COC(=O)C1=C(c2cc3ccccc3s2)C[C@@H]2CC[C@H]1N2C(=O)N1CCOCC1	52*	5	-3	11	0	45*
CCN1C[C@]2(COC)CC[C@H](O)[C@@]34C5C[C@@H]6[C@@H](OC)C[C@@](O)(C5[C@H]6O)[C@](O)([C@@H](OC)C23)[C@@H]14 (stereo partly drawn)	/	0	1	-5	1	/
CCOC(=O)C(NC(=O)CC)(Nc1ccc(C(O)(C(=O)OCC)C(F)(F)F)cc1C)C(F)(F)F (stereo not drawn)	55*	3	0	3	1	23
CCC(c1ccc(C)cc1)N1C(=O)C2C3CCC(O3)C2C1=O (stereo not drawn)	0	2	5	15	0	/
COc1cccc2c1N=C1CCCC3CN(C(C)=O)CCC123 (stereo not drawn)	-7	3	/	-4	/	/
Cc1ccccc1NC(=O)N1Cc2ccccc2-n2nncc2C1	5	/	/	/	/	/
COC(=O)C1=C(c2ccccc2OCc2ccccc2)C[C@@H]2CC[C@H]1N2C(=O)NCc1cccc(F)c1	33	-7	2	4	0	/

Compound activity as filed in PubChem.
